# Reference: ChEMBL document CHEMBL1152533, “Synthesis and biological evaluation of 3,4-diaryl-5-aminoisoxazole derivatives” (Bioorg Med Chem, 2009)
# What was measured:
# K562 = test: Cytotoxicity against human K562 cells after 48 hrs by MTT assay; type: functional, cell-based; conditions: K562, 48 h
# Summary of the method: (§1)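 MTT viability assay: cells exposed to compound for 48 h, MTT in RPMI-1640 added for a further 4 h at 37 °C, formazan dissolved in DMSO, absorbance at 570 nm. Triplicate wells, three independent experiments; IC50 (50% viability inhibition) computed by dose-effect analysis and reported as mean of three experiments. CA-4 as positive control.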
# [1] = Cytotoxicity against human ECA109 cells after 48 hrs by MTT assay; type: functional, cell-based; conditions: ECa-109, 48 h; summary of the method: as §1
# A549 = test: Cytotoxicity against human A549 cells after 48 hrs by MTT assay; type: functional, cell-based; conditions: A549, 48 h; summary of the method: as §1
# SMMC-7721 [2] = test: Cytotoxicity against human SMMC7721 cells after 48 hrs by MTT assay; type: functional, cell-based; conditions: SMMC-7721, 48 h; summary of the method: as §1
# PC-3 = test: Cytotoxicity against human PC3 cells after 48 hrs by MTT assay; type: functional, cell-based; conditions: PC-3, 48 h; summary of the method: as §1
# [3] = Inhibition of bovine tubulin polymerization by fluorescent plate reader analysis; design: species or system Bos taurus
# SMMC-7721 [4] = test: Cell cycle arrest in human SMMC7721 cells assessed as accumulation at G2/M phase at 0.1 uM after 24 hrs by propidium iodide staining-based FACS analysis; type: functional
# Summary of the method: (§2)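 SMMC-7721 cells (5 × 10⁴/mL) exposed 24 h to graded concentrations (0.01–1.0 µM) alongside DMSO and CA-4 controls; washed twice in PBS, fixed in 75% ethanol at −20 °C, RNase-treated at 37 °C for 0.5 h, stained with propidium iodide at 4 °C for 15 min, then analysed by flow cytometry for G2/M and S fractions.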
# SMMC-7721 [5] = test: Cell cycle arrest in human SMMC7721 cells assessed as accumulation at S phase at 0.1 uM after 24 hrs by propidium iodide staining-based FACS analysis; type: functional; summary of the method: as §2
# SMMC-7721 [6] = test: Cell cycle arrest in human SMMC7721 cells assessed as accumulation at G2/M phase at 1 uM after 24 hrs by propidium iodide staining-based FACS analysis; type: functional; summary of the method: as §2
# SMMC-7721 [7] = test: Cell cycle arrest in human SMMC7721 cells assessed as accumulation at S phase at 1 uM after 24 hrs by propidium iodide staining-based FACS analysis; type: functional; summary of the method: as §2
# SMMC-7721 [8] = test: Induction of apoptosis in human SMMC7721 cells at 0.1 uM after 48 hrs; type: functional
# SMMC-7721 [9] = test: Induction of apoptosis in human SMMC7721 cells at 0.5 uM after 48 hrs; type: functional
# SMMC-7721 [10] = test: Induction of apoptosis in human SMMC7721 cells at 1 uM after 48 hrs; type: functional
SMILES,IC50 (K562),IC50 [1],IC50 (A549),IC50 (SMMC-7721 [2]),IC50 (PC-3),IC50 [3],Activity (SMMC-7721 [4]),Activity (SMMC-7721 [5]),Activity (SMMC-7721 [6]),Activity (SMMC-7721 [7]),Activity (SMMC-7721 [8]),Activity (SMMC-7721 [9]),Activity (SMMC-7721 [10])
COc1ccc(/C=C\c2cc(OC)c(OC)c(OC)c2)cc1O [COMBRETASTATIN A4],0.046 µM,4.5 µM,0.42 µM,3.22 µM,5.4 µM,,,,,,,,
COc1cc(-c2noc(NC(C)=O)c2-c2ccc(Cl)cc2)cc(OC)c1OC,3.62 µM,9.53 µM,24.9 µM,> 50 µM,1.91 µM,,,,,,,,
COc1ccc(-c2noc(NC(C)=O)c2-c2cc(OC)c(OC)c(OC)c2)cc1OC,8.75 µM,> 50 µM,> 50 µM,> 50 µM,> 50 µM,,,,,,,,
COc1ccc(-c2noc(NC(C)=O)c2-c2cc(OC)c(OC)c(OC)c2)cc1,1 µM,> 50 µM,> 50 µM,> 50 µM,> 50 µM,,,,,,,,
COc1cc(-c2noc(N(C(C)=O)C(C)=O)c2-c2ccc(Cl)cc2)cc(OC)c1OC,3.96 µM,39.8 µM,> 50 µM,> 50 µM,2.63 µM,,,,,,,,
COc1ccc(-c2noc(N)c2-c2cc(OC)c(OC)c(OC)c2)cc1OC,1.4 µM,1.66 µM,> 50 µM,> 50 µM,> 50 µM,,,,,,,,
COc1ccc(-c2c(-c3cc(OC)c(OC)c(OC)c3)noc2NC(C)=O)cc1,0.38 µM,10.8 µM,10.7 µM,> 50 µM,> 50 µM,,,,,,,,
COc1ccc(-c2noc(NC(C)=O)c2-c2cc(OC)c(OC)c(OC)c2)cc1OCc1ccccc1,,> 50 µM,> 50 µM,,> 50 µM,,,,,,,,
COc1ccc(-c2c(-c3cc(OC)c(OC)c(OC)c3)noc2N(C(C)=O)C(C)=O)cc1,0.068 µM,0.39 µM,0.43 µM,1.36 µM,0.36 µM,2.1 µM,41.5%,50.4%,70%,24.3%,37%,70%,72%
COc1cc(-c2noc(NC(C)=O)c2-c2cc(OC)c(OC)c(OC)c2)cc(OC)c1OC,3.97 µM,13.9 µM,21.1 µM,24.6 µM,14.9 µM,,,,,,,,
COc1ccc(-c2noc(N)c2-c2cc(OC)c(OC)c(OC)c2)cc1O,,> 50 µM,> 50 µM,,> 50 µM,,,,,,,,
COc1ccc(-c2c(-c3cc(OC)c(OC)c(OC)c3)noc2NC(C)=O)cc1OC,3.71 µM,17.7 µM,19.8 µM,46.3 µM,> 50 µM,,,,,,,,
COc1cc(-c2noc(N)c2-c2cc(OC)c(OC)c(OC)c2)cc(OC)c1OC,3.65 µM,> 50 µM,> 50 µM,> 50 µM,> 50 µM,,,,,,,,
COc1ccc(-c2noc(N)c2-c2cc(OC)c(OC)c(OC)c2)cc1,0.022 µM,9.82 µM,21.8 µM,39.8 µM,15 µM,,,,,,,,
COc1ccc(-c2noc(N)c2-c2cc(OC)c(OC)c(OC)c2)cc1OCc1ccccc1,,> 50 µM,38.2 µM,,> 50 µM,,,,,,,,
COc1ccc(-c2noc(NC(C)=O)c2-c2cc(OC)c(OC)c(OC)c2)cc1O,,> 50 µM,> 50 µM,,> 50 µM,,,,,,,,
COc1ccc(-c2c(-c3cc(OC)c(OC)c(OC)c3)noc2N)cc1,0.04 µM,5.84 µM,4.49 µM,12 µM,3.03 µM,1.8 µM,,,,,,,
COc1cc(-c2noc(N)c2-c2ccc(Cl)cc2)cc(OC)c1OC,0.64 µM,> 50 µM,> 50 µM,> 50 µM,> 50 µM,,,,,,,,
COc1ccc(-c2c(-c3cc(OC)c(OC)c(OC)c3)noc2N(C(C)=O)C(C)=O)cc1OC,4.29 µM,> 50 µM,> 50 µM,> 50 µM,> 50 µM,,,,,,,,
COc1ccc(-c2c(-c3cc(OC)c(OC)c(OC)c3)noc2N)cc1OC,1.27 µM,20.6 µM,> 50 µM,> 50 µM,21.1 µM,,,,,,,,
